Measurements taken from ChEMBL document CHEMBL1125770, “Synthesis and antitumor properties of activated cyclophosphamide analogues” (J Med Chem, 1991).

Columns and labels:
[1] = Half-life in 4:6 acetone/ 1.0 M HEPES buffer, pH 7.4, 37 degree celsius; assay type: ADME
Procedure, shortened: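 Generation of 4 from the 4-hydroxy compounds followed by ³¹P NMR in 4:6 acetone/1.0 M HEPES, pH 7.4, 37 °C; half-time of phosphoramide mustard release recorded.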

[2] = test system: L1210; assay: In vitro antitumor activity against wild-type L1210/0 cells; assay type: functional, Mus musculus
Procedure, shortened: (§1)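 Clonogenic assay on L1210 and P388 leukemia cells, wild-type (/O) and cyclophosphamide-resistant (/CP) lines, with 1-h drug exposure. LC99 is the concentration that cuts colony formation to 1% of control. It comes from linear regression of log survival vs concentration, at least three determinations.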

[3] = test system: L1210; assay: In vitro antitumor activity against cyclophosphamide-resistant L1210/CP cells; assay type: functional, Mus musculus; procedure, shortened: as §1
[4] = test system: P388; assay: In vitro antitumor activity against cyclophosphamide-resistant P388/CP cells; assay type: functional, Mus musculus; procedure, shortened: as §1
[5] = test system: P388; assay: In vitro antitumor activity against wild-type P388/0 cells; assay type: functional, Mus musculus; procedure, shortened: as §1
[6] = test system: P388; assay: Resistance factor for LC99 of resistant (P388/CP) to that of LC99 for wild type (P388/0).; assay type: functional, Mus musculus
Procedure, shortened: (§2)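 Resistance factor is LC99 in the cyclophosphamide-resistant line divided by LC99 in the matching wild-type line. Each LC99 comes from a clonogenic assay with 1-h drug exposure, by linear regression of log survival vs concentration, at least three determinations.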

[7] = test system: L1210; assay: Resistance factor for LC99 of resistant (L1210/CP) to that of LC99 for wild type (L1210/0).; assay type: functional, Mus musculus; procedure, shortened: as §2
[8] = test system: L1210; assay: In vivo antitumor activity against intraperitoneal murine wild type L1210 Leukemia cells at 340 umol/kg; assay type: functional, Mus musculus
Procedure, shortened: (§3)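 NCI L1210 protocol. Tumor propagated in DBA/2 mice; tests done in B6D2F1 mice, six per group, given 10⁶ L1210 cells ip. One ip dose of drug suspended in 2% (carboxymethyl)cellulose (or vehicle alone) given 24 h later. Survival followed daily for 30 days. %T/C = 100 × treated/control survival time.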

[9] = test system: L1210; assay: In vivo antitumor activity against intraperitoneal murine wild type L1210 Leukemia cells at 170 umol/kg; assay type: functional, Mus musculus; procedure, shortened: as §3
[10] = test system: L1210; assay: In vivo antitumor activity against intraperitoneal murine wild type L1210 Leukemia cells at 510 umol/kg; assay type: functional, Mus musculus; procedure, shortened: as §3
[11] = test system: L1210; assay: In vivo antitumor activity against intraperitoneal murine wild type L1210 Leukemia cells at 680 umol/kg; assay type: functional, Mus musculus; procedure, shortened: as §3
[12] = test system: L1210; assay: In vivo antitumor activity against intraperitoneal murine cyclophosphamide resistant L1210 Leukemia cells at 170 umol/kg; assay type: functional, Mus musculus; procedure, shortened: as §3
[13] = test system: L1210; assay: In vivo antitumor activity against intraperitoneal murine cyclophosphamide resistant L1210 Leukemia cells at 510 umol/kg; assay type: functional, Mus musculus; procedure, shortened: as §3
[14] = test system: L1210; assay: In vivo antitumor activity against intraperitoneal murine cyclophosphamide resistant L1210 Leukemia cells at 340 umol/kg; assay type: functional, Mus musculus; procedure, shortened: as §3
[15] = test system: L1210; assay: In vivo antitumor activity against intraperitoneal murine cyclophosphamide resistant L1210 Leukemia cells at 680 umol/kg; assay type: functional, Mus musculus; procedure, shortened: as §3

| Compound | half-life [1] | LC99 [2] | LC99 [3] | LC99 [4] | LC99 [5] | RF [6] | RF [7] | T/C [8] | T/C [9] | T/C [10] | T/C [11] | T/C [12] | T/C [13] | T/C [14] | T/C [15] |
| --- | --- | --- | --- | --- | --- | --- | --- | --- | --- | --- | --- | --- | --- | --- | --- |
| O=[P@@]1(N(CCCl)CCCl)N[C@H](OO)C[C@@H](c2ccccc2)O1 | 1.53 h | 20 µM | 26 µM | 21 µM | 16 µM | 1.3 | 1.3 |  |  |  |  |  |  |  |  |
| O=[P@]1(N(CCCl)CCCl)N[C@H](OO)C[C@@H](c2cccnc2)O1 | 1.75 h | 36 µM | 56 µM | 34 µM | 33 µM | 1 | 1.6 |  |  |  |  |  |  |  |  |
| CC(C)[C@@H]1C[C@@H](OO)N[P@](=O)(N(CCCl)CCCl)O1 | > 8.33 h | 110 µM | 86 µM |  | 61 µM | 0.7 | 1 |  |  |  |  |  |  |  |  |
| O=[P@]1(N(CCCl)CCCl)N[C@H](OO)C[C@@H](c2ccccc2)O1 | 2.17 h | 9 µM | 29 µM | 15 µM | 6 µM | 2.5 | 3.2 | 144% | 117% |  |  |  |  |  |  |
| O=[N+]([O-])c1ccc([C@@H]2C[C@@H](OO)N[P@](=O)(N(CCCl)CCCl)O2)cc1 | 3.17 h | 8 µM | 8 µM | 3 µM | 7 µM | 0.4 | 1 | 163% |  | 185% | 205% |  |  |  |  |
| O=[P@]1(N(CCCl)CCCl)N[C@H](OO)C[C@@H](c2ccc(F)cc2)O1 | 3.42 h | 7 µM | 8 µM | 5 µM | 6 µM | 1.2 | 1.2 | 163% |  | 188% |  |  |  |  |  |
| O=P1(N(CCCl)CCCl)NCCCO1 (stereo not given) [CYCLOPHOSPHAMIDE ANHYDROUS] |  |  |  |  |  |  |  |  | 150% | 208% |  | 105% | 110% | 95% |  |
| O=P1(N(CCCl)CCCl)NC(OO)CCO1 (stereo not given) [PERFOSFAMIDE] | 0.25 h | 8 µM | 140 µM | 60 µM | 6 µM | 10 | 17 | 171% | 140% |  |  | 115% |  | 110% |  |
| O=[P@]1(N(CCCl)CCCl)N[C@H](OO)C[C@@H](c2ccncc2)O1 | 1.83 h | 53 µM | 57 µM | 23 µM | 44 µM | 0.5 | 1.1 | 150% | 130% | 160% | 190% | 119% | 138% | 131% | 150% |
| C[C@@H]1C[C@@H](OO)N[P@](=O)(N(CCCl)CCCl)O1 | > 8.33 h | 39 µM | 180 µM | 69 µM | 26 µM | 2.7 | 4.6 | 138% |  |  |  |  |  |  |  |
| O=[P@]1(N(CCCl)CCCl)N[C@H](OO)C[C@@H](CCc2ccccc2)O1 | > 8.33 h | 13 µM | 9 µM | 5 µM | 10 µM | 0.5 | 0.7 | 106% |  |  |  |  |  |  |  |
| Cc1ccc([C@@H]2C[C@@H](OO)N[P@](=O)(N(CCCl)CCCl)O2)cc1 | 4 h | 5 µM | 6 µM | 3 µM | 3 µM | 1 | 1.2 | 150% |  | 175% | 175% |  |  |  |  |
